Laboratory results as given in ChEMBL document CHEMBL3272272, “Photoaffinity labeling of the angiotensin II receptor. 1. Synthesis and biological activities of the labeling peptides” (J Med Chem, 1978).
Non-standard residues stand in square brackets, D forms with d. Residues, ends and D or L forms follow the SMILES beside them. Phe(4-NO2) = N[C@@H](Cc1ccc([N+](=O)[O-])cc1)C(=O)O; Phe(3,5-I2,4-NH2) = Nc1c(I)cc(C[C@H](N)C(=O)O)cc1I; Phe(4-N3) = [N-]=[N+]=Nc1ccc(C[C@H](N)C(=O)O)cc1; Phe(4-N2+) = N#[N+]c1ccc(C[C@H](N)C(=O)O)cc1; Phe(4-NH2) = Nc1ccc(C[C@H](N)C(=O)O)cc1; Sar = CNCC(=O)O

Key:
Oryctolagus cuniculus [1] = species: Oryctolagus cuniculus; assay: Agonist activity at rabbit angiotensin […] receptor in aorta strips assessed as peptide concentration required to produce 50% maximal response under exclusion of long wavelength UV light
Outline: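 Rabbit aorta contractile bioassay. […]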

Oryctolagus cuniculus [2] = species: Oryctolagus cuniculus; assay: Relative binding affinity at rabbit angiotensin […] receptor in aorta strips under exclusion of long wavelength UV light relative to control; format: tissue-based
Oryctolagus cuniculus [3] = species: Oryctolagus cuniculus; assay: Intrinsic activity at rabbit angiotensin […] receptor in aorta strips under exclusion of long wavelength UV light; format: tissue-based
Outline: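 Intrinsic activity (αE) was determined with the rabbit aorta bioassay.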

[4] = Antagonist activity at rabbit angiotensin […] receptor in aorta strips under exclusion of long wavelength UV light; format: tissue-based; conditions: Oryctolagus cuniculus, read-out: pA2 (converted)

Row | pD2 (Oryctolagus cuniculus [1]) | Structure (SMILES) | RBA (Oryctolagus cuniculus [2]) [%] | Intrinsic activity (Oryctolagus cuniculus [3]) | Kb [4] [nM]
1 | 8.72 | CNCC(=O)N[C@@H](CCCNC(=N)N)C(=O)N[C@H](C(=O)N[C@@H](Cc1ccc(O)cc1)C(=O)N[C@H](C(=O)N[C@@H](Cc1cnc[nH]1)C(=O)N1CCC[C@H]1C(=O)N[C@@H](Cc1ccc(N=[N+]=[N-])cc1)C(=O)O)C(C)C)C(C)C | 31 | 1 | –
2 | 6.12 | CNCC(=O)N[C@@H](CCCNC(=N)N)C(=O)N[C@H](C(=O)N[C@@H](Cc1ccc(N=[N+]=[N-])cc1)C(=O)N[C@H](C(=O)N[C@@H](Cc1cnc[nH]1)C(=O)N1CCC[C@H]1C(=O)N[C@@H](Cc1ccc(N=[N+]=[N-])cc1)C(=O)O)C(C)C)C(C)C (H-[Sar]RV[Phe(4-N3)]VHP[Phe(4-N3)]-OH) | 0.07 | 0.8 | –
3 | 9.07 | CNCC(=O)N[C@@H](CCCNC(=N)N)C(=O)N[C@H](C(=O)N[C@@H](Cc1ccc(O)cc1)C(=O)N[C@H](C(=O)N[C@@H](Cc1cnc[nH]1)C(=O)N1CCC[C@H]1C(=O)N[C@@H](Cc1ccc([N+](=O)[O-])cc1)C(=O)O)C(C)C)C(C)C | 69 | 0.46 | 0.372
4 | – | CNCC(=O)N[C@@H](CCCNC(=N)N)C(=O)N[C@H](C(=O)N[C@@H](Cc1ccc([N+](=O)[O-])cc1)C(=O)N[C@H](C(=O)N[C@@H](Cc1cnc[nH]1)C(=O)N1CCC[C@H]1C(=O)N[C@@H](Cc1ccccc1)C(=O)O)C(C)C)C(C)C (H-[Sar]RV[Phe(4-NO2)]VHPF-OH) | 0 | 0 | –
5 | 6.02 | CNCC(=O)N[C@@H](CCCNC(=N)N)C(=O)N[C@H](C(=O)N[C@@H](Cc1ccc([N+](=O)[O-])cc1)C(=O)N[C@H](C(=O)N[C@@H](Cc1cnc[nH]1)C(=O)N1CCC[C@H]1C(=O)N[C@@H](Cc1ccc([N+](=O)[O-])cc1)C(=O)O)C(C)C)C(C)C (H-[Sar]RV[Phe(4-NO2)]VHP[Phe(4-NO2)]-OH) | 0.06 | 0.5 | 759
6 | 7.68 | CNCC(=O)N[C@@H](CCCNC(=N)N)C(=O)N[C@H](C(=O)N[C@@H](Cc1cc(I)c(N)c(I)c1)C(=O)N[C@H](C(=O)N[C@@H](Cc1cnc[nH]1)C(=O)N1CCC[C@H]1C(=O)N[C@@H](Cc1ccccc1)C(=O)O)C(C)C)C(C)C (H-[Sar]RV[Phe(3,5-I2,4-NH2)]VHPF-OH) | 2.7 | 1 | –
7 | 8.33 | CNCC(=O)N[C@@H](CCCNC(=N)N)C(=O)N[C@H](C(=O)N[C@@H](Cc1ccc(O)cc1)C(=O)N[C@H](C(=O)N[C@@H](Cc1cnc[nH]1)C(=O)N1CCC[C@H]1C(=O)N[C@@H](Cc1ccc([N+]#N)cc1)C(=O)O)C(C)C)C(C)C | 13 | 1 | –
8 | 9.23 | CNCC(=O)N[C@@H](CCCNC(=N)N)C(=O)N[C@H](C(=O)N[C@@H](Cc1ccc(O)cc1)C(=O)N[C@H](C(=O)N[C@@H](Cc1cnc[nH]1)C(=O)N1CCC[C@H]1C(=O)N[C@@H](Cc1ccccc1)C(=O)O)C(C)C)C(C)C (H-[Sar]RVYVHPF-OH) | – | 1 | –
9 | 7.05 | CNCC(=O)N[C@@H](CCCNC(=N)N)C(=O)N[C@H](C(=O)N[C@@H](Cc1ccc([N+]#N)cc1)C(=O)N[C@H](C(=O)N[C@@H](Cc1cnc[nH]1)C(=O)N1CCC[C@H]1C(=O)N[C@@H](Cc1ccccc1)C(=O)O)C(C)C)C(C)C (H-[Sar]RV[Phe(4-N2+)]VHPF-OH) | 0.66 | 1 | –
10 | 8.41 | CNCC(=O)N[C@@H](CCCNC(=N)N)C(=O)N[C@H](C(=O)N[C@@H](Cc1ccc(N)cc1)C(=O)N[C@H](C(=O)N[C@@H](Cc1cnc[nH]1)C(=O)N1CCC[C@H]1C(=O)N[C@@H](Cc1ccccc1)C(=O)O)C(C)C)C(C)C (H-[Sar]RV[Phe(4-NH2)]VHPF-OH) | 15 | 1 | –
11 | 6.65 | CNCC(=O)N[C@@H](CCCNC(=N)N)C(=O)N[C@H](C(=O)N[C@@H](Cc1ccc(N=[N+]=[N-])cc1)C(=O)N[C@H](C(=O)N[C@@H](Cc1cnc[nH]1)C(=O)N1CCC[C@H]1C(=O)N[C@@H](Cc1ccccc1)C(=O)O)C(C)C)C(C)C (H-[Sar]RV[Phe(4-N3)]VHPF-OH) | 0.26 | 0.75 | –
12 | 8.8 | CNCC(=O)N[C@@H](CCCNC(=N)N)C(=O)N[C@H](C(=O)N[C@@H](Cc1ccc(O)cc1)C(=O)N[C@H](C(=O)N[C@@H](Cc1cnc[nH]1)C(=O)N1CCC[C@H]1C(=O)N[C@@H](Cc1ccc(N)cc1)C(=O)O)C(C)C)C(C)C | 37 | 1 | –
13 | 7.36 | CNCC(=O)N[C@@H](CCCNC(=N)N)C(=O)N[C@H](C(=O)N[C@@H](Cc1ccc([N+]#N)cc1)C(=O)N[C@H](C(=O)N[C@@H](Cc1cnc[nH]1)C(=O)N1CCC[C@H]1C(=O)N[C@@H](Cc1ccc([N+]#N)cc1)C(=O)O)C(C)C)C(C)C (H-[Sar]RV[Phe(4-N2+)]VHP[Phe(4-N2+)]-OH) | 1.3 | 1 | –
14 | – | CNCC(=O)N[C@@H](CCCNC(=N)N)C(=O)N[C@H](C(=O)N[C@@H](Cc1ccc(O)cc1)C(=O)N[C@H](C(=O)N[C@@H](Cc1cnc[nH]1)C(=O)N1CCC[C@H]1C(=O)N[C@@H](Cc1cc(I)c(N)c(I)c1)C(=O)O)C(C)C)C(C)C | 118 | 0 | 0.501
15 | 8.17 | CNCC(=O)N[C@@H](CCCNC(=N)N)C(=O)N[C@H](C(=O)N[C@@H](Cc1ccc(N)cc1)C(=O)N[C@H](C(=O)N[C@@H](Cc1cnc[nH]1)C(=O)N1CCC[C@H]1C(=O)N[C@@H](Cc1ccc(N)cc1)C(=O)O)C(C)C)C(C)C (H-[Sar]RV[Phe(4-NH2)]VHP[Phe(4-NH2)]-OH) | 8.7 | 1 | –
